According to paper PMC5643981 (Chemical Science, 2017):
Marks after values point to notes of the source that are not given here.

Assays:
[1] = tested on: Pseudomonas aeruginosa strain PAO1 biofilm; assay: Dispersal of preformed biofilm; format: cell-based
Method in brief: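 Biofilm formed 24 h at 37 °C, static, in 0.25% (w/v) nutrient broth no. 2 from washed overnight PAO1 (OD600 1) without compound. Wells washed twice with water, then given sterile-filtered test compound plus polymyxin B in the same broth for another 24 h at 37 °C, static. After two washes, stained with 0.5 mM WST-8 + 20 μM phenazine ethosulfate (2.5–3 h, 37 °C); supernatant A450 read.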

[2] = tested on: Pseudomonas aeruginosa strain PAO1 biofilm; assay: Biofilm inhibition; format: cell-based
Method in brief: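 PAO1 grown overnight in LB at 37 °C with 180 rpm shaking, washed in 0.25% (w/v) nutrient broth no. 2 and set to OD600 1. 20 μL goes into 180 μL of the same medium with sterile-filtered test compound and polymyxin B. Incubated humid, static, 24–25 h at 37 °C, washed twice with water. Viability read by 0.5 mM WST-8 + 20 μM phenazine ethosulfate (2.5–3 h, 37 °C), supernatant A450.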

Polymyxin B [Pmx]
Dispersal, Pmx with 29b ([1]; Measured with 8 μg mL^–1 of 29b in the presence of 1.5 μg mL^–1 of Pmx): 100% ^i | Dispersal, Pmx with 36b ([1]; Measured with 8 μg mL^–1 of 36b in the presence of 1.5 μg mL^–1 of Pmx): 100% ^i | MBIC of Pmx +0.5 μg mL^–1 36b ([2]; Pmx in the presence of 0.5 μg mL^–1 36b): 1.5 μg mL^–1 | MBIC of Pmx +1 μg mL^–1 29b ([2]; Pmx in the presence of 1 μg mL^–1 29b): 1.5 μg mL^–1
